Data set [1] addresses T1, Protein kinase C zeta type (Homo sapiens, UniProt Q05513).
T1 sequence (Q05513 whole entry): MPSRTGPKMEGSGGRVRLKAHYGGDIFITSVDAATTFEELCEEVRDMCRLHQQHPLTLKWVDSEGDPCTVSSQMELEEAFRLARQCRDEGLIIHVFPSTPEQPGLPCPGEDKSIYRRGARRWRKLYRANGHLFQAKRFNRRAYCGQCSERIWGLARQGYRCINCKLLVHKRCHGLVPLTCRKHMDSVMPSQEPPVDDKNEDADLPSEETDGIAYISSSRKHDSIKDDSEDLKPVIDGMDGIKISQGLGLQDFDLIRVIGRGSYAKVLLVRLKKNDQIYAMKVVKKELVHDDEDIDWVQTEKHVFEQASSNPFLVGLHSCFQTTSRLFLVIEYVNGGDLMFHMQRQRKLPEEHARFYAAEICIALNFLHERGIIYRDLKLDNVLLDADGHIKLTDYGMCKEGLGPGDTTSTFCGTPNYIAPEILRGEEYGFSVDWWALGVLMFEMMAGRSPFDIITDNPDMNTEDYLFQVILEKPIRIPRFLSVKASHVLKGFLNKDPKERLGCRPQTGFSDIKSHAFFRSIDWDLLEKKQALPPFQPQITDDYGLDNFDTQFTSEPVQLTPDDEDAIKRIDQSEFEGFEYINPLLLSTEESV
In words: Inhibition of human PKCzeta assessed as phosphorylation reaction after 4 mins incubation by cell-free assay.

A further data set deals with RAW264.7. In words: Cytotoxicity against mouse RAW264.7 cells assessed as living cells at 7.5 uM by MTT assay. It counts as cell-based. As to conditions: raw264.7, 7.5 µM. In short, it runs like this:
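RAW 264.7 macrophages: MTT viability assay run in parallel with each nitrite (Griess) experiment, same cell line and same compound treatment conditions.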
In general terms: Formazan colour is commonly taken as a measure of viable cells.

Data set [2] concerns the target T2, Protein kinase C iota type (Homo sapiens) (UniProt P41743).
T2 sequence (whole entry): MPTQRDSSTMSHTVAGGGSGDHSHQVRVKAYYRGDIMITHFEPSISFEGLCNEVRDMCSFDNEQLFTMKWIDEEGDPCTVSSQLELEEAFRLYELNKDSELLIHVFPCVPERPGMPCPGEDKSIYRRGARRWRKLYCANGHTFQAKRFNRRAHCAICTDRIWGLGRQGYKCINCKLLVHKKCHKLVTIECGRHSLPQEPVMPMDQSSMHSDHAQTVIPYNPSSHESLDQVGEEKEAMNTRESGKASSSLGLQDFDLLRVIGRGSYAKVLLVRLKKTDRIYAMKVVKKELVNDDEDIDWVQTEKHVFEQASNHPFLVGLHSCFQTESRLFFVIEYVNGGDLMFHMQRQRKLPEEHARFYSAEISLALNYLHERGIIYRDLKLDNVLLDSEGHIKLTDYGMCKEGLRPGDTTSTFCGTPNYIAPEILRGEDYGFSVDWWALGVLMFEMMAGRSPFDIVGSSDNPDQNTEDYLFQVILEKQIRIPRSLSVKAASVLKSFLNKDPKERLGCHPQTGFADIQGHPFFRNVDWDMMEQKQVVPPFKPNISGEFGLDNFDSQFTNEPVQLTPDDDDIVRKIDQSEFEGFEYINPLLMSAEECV
In words: Inhibition of PKCiota (unknown origin) at 20 uM. In short, it runs like this:
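Cell-free radiometric kinase assay with purified recombinant PKCι under conditions similar to the PKCζ assay. Reaction mixtures preincubated 4 min at 37 °C, then phosphorylation started with γ32P-ATP/Mg2+. Mean of at least two experiments.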

Data set [3] addresses T1, Protein kinase C zeta type. In words: Inhibition of PKCzeta in human U937 cells assessed as inhibition of TNFalpha-induced NF-kappaB activation by reporter gene assay. It is filed as cell-based, U-937.

SMILES strings stand for the structures.

The IC50 is the point on the concentration scale where inhibition reaches its midpoint. By inhibition is commonly meant how much of the control response was suppressed. Read a low inhibition as a weak effect. On to `Oc1ccc(C2CC(c3ccccc3O)=NN2c2ccc(Cl)cc2)cc1O` (centres undefined), for which the IC50 in data set [1] is less than 100 nM. Moreover, the Activity entry in the data set on RAW264.7 is given as “Non-toxic”. The compound also had an inhibition in data set [2] of 44.1%.
As to `Oc1ccccc1C1=NN(c2cccc(Cl)c2)C(c2ccc(O)c(F)c2F)C1` (centres undefined), the 50% inhibitory concentration (IC50) was 6600 nM in data set [1] and 1400 nM in data set [3]. Further, the Activity result in the data set with RAW264.7 is “Non-toxic”. Moreover, the inhibition in data set [2] turned out to be 39.2%.
As to `CC(C)(C)C1=NN(c2ccccc2F)C(c2ccc(O)cc2)C1` (centres undefined), in the data set with RAW264.7, the Activity entry is given as “Non-toxic”.
With `Oc1ccc(C2CC(c3ccc[nH]3)=NN2c2cccc(Cl)c2)cc1` (centres undefined), the Activity result in the data set with RAW264.7 was “Non-toxic”. In data set [2], this compound yielded an inhibition of 20.3%.
Regarding `CC(C)(C)C1=NN(c2cccc(Cl)c2)C(c2ccc(O)cc2)C1` (centres undefined), in data set [1], the IC50 stood at 5200 nM. Further, the Activity result in the data set on RAW264.7 was “Non-toxic”. The same compound registered an inhibition in data set [2] of 43.5%.
Regarding `COc1ccccc1C1=NN(c2ccc(Cl)cc2)C(c2ccc(O)cc2)C1` (centres undefined), the Activity result in the data set on RAW264.7 was “Non-toxic”.
With `CC(C)(C)C1=NN(c2ccc(O)cc2)C(c2ccc(Cl)cc2)C1` (centres undefined), the Activity entry in the data set on RAW264.7 is recorded as “Non-toxic”.
As to `CC(C)(C)C1=NN(c2ccc(F)cc2)C(c2ccc(O)cc2)C1` (centres undefined), the half-maximal inhibitory concentration (IC50) in data set [1] stood at 9400 nM. Further, the Activity entry with RAW264.7 is given as “Non-toxic”.
On to `CC(C)(C)C1=NN(c2ccc(Cl)cc2)C(c2ccc(O)c(F)c2)C1` (centres undefined), for which the results for the IC50 in data set [1] and in data set [3] were 3800 nM and 3700 nM, respectively. In the data set with RAW264.7, the Activity result is given as “Non-toxic”. This compound also had an inhibition in data set [2] of 29.7%.
For `CC(C)(C)C1=NN(c2ccc(F)c(F)c2F)C(c2ccc(O)cc2)C1` (centres undefined) the same measures were 700 nM, 3100 nM, “Non-toxic” and 7.8%.
In the case of `CC1C(c2ccccc2O)=NN(c2cccc(Cl)c2)C1c1ccc(O)c(F)c1` (centres undefined), the Activity result in the data set with RAW264.7 was “Non-toxic”. Moreover, the inhibition in data set [2] amounted to 23.1%.
On to `Cc1ccc(N2N=C(C(C)(C)C)CC2c2ccc(O)cc2)cc1` (centres undefined), for which the Activity result with RAW264.7 is on record as “Non-toxic”.
Regarding `Cc1cccc(N2N=C(C(C)(C)C)CC2c2ccc(O)cc2)c1` (centres undefined), the Activity result in the data set on RAW264.7 was “Non-toxic”. In data set [2], the inhibition came out at 13.9%.
For `CC(C)(C)C1=NN(c2cccc(F)c2)C(c2ccc(O)cc2)C1` (centres undefined), the half-inhibitory concentration (IC50) in data set [1] was 2200 nM. Further, the Activity result in the data set with RAW264.7 is recorded as “Non-toxic”. The same compound had an inhibition in data set [2] of 19.3%.
Regarding `CC(C)(C)C1=NN(c2ccc(C(=O)O)cc2)C(c2ccc(O)cc2)C1` (centres undefined), the Activity result in the data set with RAW264.7 was “Non-toxic”.
`Oc1ccc(C2CC(c3ccccn3)=NN2c2cccc(Cl)c2)cc1` (centres undefined): in data set [1], the IC50 stood at 6200 nM. Further, the Activity result in the data set with RAW264.7 is reported as “Non-toxic”. In data set [2], the inhibition came to 24.1%.
As to `Cc1ccc(N2N=C(C(C)(C)C)CC2c2ccc(O)cc2)c(C)c1` (centres undefined), the Activity result with RAW264.7 is given as “Non-toxic”.
On to `CC(C)(C)C1=NN(c2cccc(C(F)(F)F)c2)C(c2ccc(O)cc2)C1` (centres undefined), for which the IC50 in data set [1] and in data set [3] was 2700 nM throughout. Also, the Activity result with RAW264.7 is “Non-toxic”. The compound further came in with an inhibition in data set [2] of 17%.
As for `Oc1ccc(C2CC(c3cccs3)=NN2c2ccc(Cl)cc2)cc1` (centres undefined), the Activity entry in the data set on RAW264.7 is on record as “Non-toxic”.
Still for that read-out and setting: next, `CC(C)(C)C1=NN(c2ccc(Cl)cc2Cl)C(c2ccc(O)cc2)C1` (centres undefined): “Non-toxic”.
For the compound `CC(C)(C)C1=NN(c2ccc(Cl)cc2)C(c2cccc(O)c2)C1` (centres undefined), the half-inhibitory concentration (IC50) in data set [1] is 5300 nM; in data set [3], 2000 nM. The Activity entry in the data set with RAW264.7 is reported as “Non-toxic”. The inhibition in data set [2] was found to be 17.4%.
Regarding `Nc1ccc(C2=NN(c3ccc(Cl)cc3)C(c3ccc(O)cc3)C2)cc1` (centres undefined), the half-maximal inhibitory concentration (IC50) in data set [1] was determined as 5400 nM. For the same compound, the Activity entry in the data set on RAW264.7 is on record as “Non-toxic”. In data set [2], this compound yielded an inhibition of 38.7%.
With `CC(C)(C)C1=NN(c2ccc(F)c(F)c2)C(c2ccc(O)cc2)C1` (centres undefined), in the data set on RAW264.7, the Activity entry was “Non-toxic”. The compound further came in with an inhibition in data set [2] of 23.7%.
For `CC(C)(C)C1=NN(c2ccc(Cl)cc2)C(c2ccc(C#N)cc2)C1` (centres undefined), the Activity entry with RAW264.7 is reported as “Non-toxic”.
On to `CC(C)(C)C1=NN(c2ccc(C(F)(F)F)cc2)C(c2ccc(O)cc2)C1` (centres undefined), for which, in data set [1], the IC50 came to 8800 nM. Further, the Activity result with RAW264.7 is reported as “Non-toxic”.
For the compound `CC(C)(C)C1=NN(c2ccc(F)cc2F)C(c2ccc(O)cc2)C1` (centres undefined), the Activity result in the data set with RAW264.7 was “Non-toxic”.
For the compound `CCOc1ccccc1C1=NN(c2ccc(Cl)cc2)C(c2ccc(O)cc2)C1` (centres undefined), the Activity entry with RAW264.7 is given as “Non-toxic”.
Turning to `Oc1ccc(C2CC(c3ccccc3)=NN2c2ccc(Cl)cc2)cc1` (centres undefined), the IC50 in data set [1] amounted to 3500 nM. For the same compound, the Activity entry in the data set on RAW264.7 is “Non-toxic”. The compound also yielded an inhibition in data set [2] of 31.6%.
In the case of `Oc1ccc(C2CC(c3ccccc3Cl)=NN2c2ccc(Cl)cc2)cc1` (centres undefined), in the data set on RAW264.7, the Activity result is on record as “Non-toxic”.
Turning to `CC(C)(C)C1=NN(c2c(Cl)cccc2Cl)C(c2ccc(O)cc2)C1` (centres undefined), in the data set on RAW264.7, the Activity entry is “Non-toxic”.
Take `Oc1ccccc1C1=NN(c2cccc(Cl)c2)C(c2cc(F)c(O)c(F)c2)C1` (centres undefined): the IC50 in data set [1] came to 11100 nM; in data set [3], 2500 nM. Besides, the Activity result with RAW264.7 is “Non-toxic”. Further, in data set [2], the inhibition is 45.2%.
In the case of `CC(C)(C)C1=NN(c2ccc(Br)cc2)C(c2ccc(O)cc2)C1` (centres undefined), in data set [1], the IC50 amounted to 11400 nM. The Activity result with RAW264.7 is listed as “Non-toxic”.
On to `Oc1ccc(C2CC(c3ccccc3O)=NN2c2cccc(Cl)c2)cc1F` (centres undefined), for which, in data set [1], the IC50 worked out at 2900 nM. The Activity result in the data set with RAW264.7 was “Non-toxic”. Besides, the inhibition in data set [2] came to 25.2%.
For `Oc1ccc(C2CC(c3ccccc3)=NN2c2cccc(Cl)c2)cc1` (centres undefined), in that order: 2100 nM, “Non-toxic” and 45.5%.
For `Oc1ccc(C2=NN(c3cccc(Cl)c3)C(c3ccc(O)c(F)c3)C2)c(O)c1` (centres undefined), the IC50 was less than 100 nM in data set [1] and 1100 nM in data set [3]. Besides, the Activity entry in the data set on RAW264.7 is listed as “Non-toxic”.
In the case of `CC(C)(C)C1=NN(c2ccc(O)cc2)C(c2ccc(O)cc2)C1` (centres undefined), the Activity entry with RAW264.7 is listed as “Non-toxic”.
Regarding `CC(C)c1ccc(N2N=C(C(C)(C)C)CC2c2ccc(O)cc2)cc1` (centres undefined), the Activity result with RAW264.7 is “Non-toxic”.
As for `CC(C)(C)C1=NN(c2ccc(F)c(Cl)c2)C(c2ccc(O)cc2)C1` (centres undefined), the IC50 in data set [1] was 900 nM; in data set [3], 1900 nM. For the same compound, the Activity entry in the data set with RAW264.7 is “Non-toxic”. In addition, in data set [2], the inhibition was 31.6%.
